# Results taken from ChEMBL document CHEMBL3098070, “Rational design, synthesis and antitubercular evaluation of novel 2-(trifluoromethyl)phenothiazine-[1,2,3]triazole hybrids” (Bioorg Med Chem Lett, 2014).
# Columns and labels:
# [1] = system: Mycobacterium tuberculosis; experiment: Antimycobacterial activity against Mycobacterium tuberculosis H37Rv ATCC 27294 assessed as parasite growth inhibition after 28 days by agar dilution method; format: functional; details: H37Rv ATCC 27294, 672 h
# Summary of the method: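 Agar dilution in Middlebrook 7H11 with OADC; two-fold dilutions 50.0 to 0.4 µg/mL. Inoculum from fresh 7H11 slants, adjusted to 1 mg/mL wet weight in 0.05% Tween 80 saline, diluted 10-2 to 107 cfu/mL; 5 µL spotted per tube. Incubated 37 °C, read at 28 days. MIC = lowest concentration giving complete growth inhibition; triplicates.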
# [2] = Cytotoxicity against HEK293T cells at 50 ug/ml after 72 hrs by MTT assay; format: cell-based, HEK-293T; details: human, read-out: INH
# Summary of the method: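 HEK-293T human embryonic kidney cells exposed to compound at 50 µg/mL for 72 h; viability by cellular MTT conversion to formazan (non-radioactive cell proliferation kit); reported as percentage inhibition of cells.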
# [3] = Selectivity index, ratio of cytotoxicity for HEK293T cells to MIC for Mycobacterium tuberculosis H37Rv; format: toxicity, cell-based, HEK-293T; details: human, read-out: Selectivity Index
SMILES,MIC [1] [µg/mL],"cytotoxicity at 72 h, 50 ug/ml [2] [%]",selectivity ratio [3]
O=C(Cn1cc(-c2ccsc2)nn1)N1c2ccccc2Sc2ccc(C(F)(F)F)cc21,25,–,–
CCCCCCc1cn(CC(=O)N2c3ccccc3Sc3ccc(C(F)(F)F)cc32)nn1,6.25,25.6,> 10
O=C(Cn1cc(CCCO)nn1)N1c2ccccc2Sc2ccc(C(F)(F)F)cc21,12.5,–,–
O=C(Cn1cc(CCc2ccccc2)nn1)N1c2ccccc2Sc2ccc(C(F)(F)F)cc21,25,–,–
O=C(Cn1cc(C2(O)CCCC2)nn1)N1c2ccccc2Sc2ccc(C(F)(F)F)cc21,12.5,–,–
O=C(Cn1cc(C2(O)CCCCC2)nn1)N1c2ccccc2Sc2ccc(C(F)(F)F)cc21,25,–,–
O=C(Cn1cc(-c2ccccc2)nn1)N1c2ccccc2Sc2ccc(C(F)(F)F)cc21,12.5,–,–
Cc1cccc(-c2cn(CC(=O)N3c4ccccc4Sc4ccc(C(F)(F)F)cc43)nn2)c1,25,–,–
Cc1ccc(-c2cn(CC(=O)N3c4ccccc4Sc4ccc(C(F)(F)F)cc43)nn2)cc1,25,–,–
CC(C)(C)c1ccc(-c2cn(CC(=O)N3c4ccccc4Sc4ccc(C(F)(F)F)cc43)nn2)cc1,25,–,–
COc1cccc(-c2cn(CC(=O)N3c4ccccc4Sc4ccc(C(F)(F)F)cc43)nn2)c1,6.25,34.6,> 10
COc1ccc(-c2cn(CC(=O)N3c4ccccc4Sc4ccc(C(F)(F)F)cc43)nn2)c(C)c1,12.5,–,–
O=C(Cn1cc(-c2ccc([N+](=O)[O-])cc2)nn1)N1c2ccccc2Sc2ccc(C(F)(F)F)cc21,25,–,–
O=C(Cn1cc(-c2ccc(F)cc2F)nn1)N1c2ccccc2Sc2ccc(C(F)(F)F)cc21,6.25,30.6,> 10
O=C(Cn1cc(-c2ccc(Cl)c(Cl)c2)nn1)N1c2ccccc2Sc2ccc(C(F)(F)F)cc21,≤ 25,–,–
CCCCCc1ccc(-c2cn(CC(=O)N3c4ccccc4Sc4ccc(C(F)(F)F)cc43)nn2)cc1,≤ 25,–,–
O=C(Cn1cc(-c2ccc(-c3ccccc3)cc2)nn1)N1c2ccccc2Sc2ccc(C(F)(F)F)cc21,25,–,–
CC(=O)c1ccc(C)cc1OCc1cn(CC(=O)N2c3ccccc3Sc3ccc(C(F)(F)F)cc32)nn1,25,–,–
COc1ccc2cc(-c3cn(CC(=O)N4c5ccccc5Sc5ccc(C(F)(F)F)cc54)nn3)ccc2c1,25,–,–
O=C(Cn1cc(-c2cc3ccccc3c3ccccc23)nn1)N1c2ccccc2Sc2ccc(C(F)(F)F)cc21,12.5,–,–
CCCCc1cn(CC(=O)N2c3ccccc3Sc3ccc(C(F)(F)F)cc32)nn1,25,–,–
CCCCCc1cn(CC(=O)N2c3ccccc3Sc3ccc(C(F)(F)F)cc32)nn1,12.5,–,–
CC[C@@H](CO)NCCN[C@@H](CC)CO [ETHAMBUTOL],3.13,–,–
NNC(=O)c1ccncc1 [ISONIAZID],0.1,–,–
NC(=O)c1cnccn1 [PYRAZINAMIDE],50,–,–
